The structures appear in SMILES notation.

As usually defined, the T/C is the ratio of treated to control.

In series [1] the test system is P388. As to the kind of experiment: Antitumor activity against mouse P388 cells allografted in female BDF1 mouse assessed as disease cures by measuring 30-days host survival at 12.5 mg/kg, ip administered daily for 9 days as Klucel suspension starting 24 hrs after tumor inoculation relative to control. Format: functional. The settings on record: route intraperitoneal. In short, it runs like this: (§1)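 P388 leukemia given as an ascitic fluid cell inoculum, ip, to mice of the strain and sex in each line. Nine daily ip doses were given in a Klucel (hydroxypropylcellulose) suspension, starting 24 h after inoculation. Read-out is median survival time as %T/C, with >125 taken as significant; a "cure" means 30-day survival.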

Series [2] deals with P388. As to the kind of experiment: Antitumor activity against mouse P388 cells allografted in female BDF1 mouse assessed as disease cures by measuring 30-days host survival at 25 mg/kg, ip administered daily for 9 days as Klucel suspension starting 24 hrs after tumor inoculation relative to control. In kind it is functional. To be noted: route intraperitoneal. In short, it runs like this:
as §1

For series [3], the system named is L1210. Description: Antileukemic activity against mouse L1210 cells allografted in female BDF1 mouse assessed as change in body weight at 200 mg/kg, ip administered daily for 9 days as Klucel suspension starting 24 hrs after tumor inoculation. In kind it is functional. To be noted: route intraperitoneal. In short, it runs like this:
(§2)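 Ascitic fluid carrying L1210 cells was inoculated ip. Compound was given ip as a Klucel (hydroxypropylcellulose) suspension in nine daily doses, starting 24 h after inoculation. Body-weight difference (treated minus control) was recorded on day 5. Survival was scored as %T/C of mean survival time.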

Series [4] deals with Mus musculus. As to the kind of experiment: Toxicity in male CDF1 mouse allografted with mouse P388 cells assessed as animal survival at 12.5 mg/kg, ip administered daily for 9 days as Klucel suspension starting 24 hrs after tumor inoculation. Format: organism-based. Also noted: dose 12.5 mg/kg, route intraperitoneal. The settings on record: in vivo. The method, boiled down: (§3)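 P-388 leukemia ascitic fluid inoculated ip. Compound given ip as a suspension in Klucel (hydroxypropylcellulose), once daily for nine doses beginning 24 h post-inoculation. Acute toxicity assessed as toxicity-day survivors per group. Survival was followed up to 30 days, with 30-day survival counted as "cure". Follows NCI screening protocols.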

Series [5] concerns P388. Description: Antitumor activity against mouse P388 cells allografted in male CDF1 mouse assessed as change in body weight at 50 mg/kg, ip administered daily for 9 days as Klucel suspension starting 24 hrs after tumor inoculation. The settings on record: route intraperitoneal. Format: functional. The method, boiled down:
(§4)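 Ascitic fluid carrying P388 cells was inoculated ip. Compound was given ip in nine daily doses, starting 24 h after inoculation, in Klucel (hydroxypropylcellulose) suspension or in saline with Tween-80. Body-weight difference (treated minus control) was recorded on day 5. Survival was scored as %T/C of median survival time, and 30-day survival counted as cure.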

Series [6] concerns L1210. As to the kind of experiment: Antileukemic activity against mouse L1210 cells allografted in female BDF1 mouse assessed as change in body weight at 50 mg/kg, ip administered daily for 9 days as Klucel suspension starting 24 hrs after tumor inoculation. Format: functional. The settings on record: route intraperitoneal. The method, boiled down: as §2
The subject of series [7] is L1210. As to the kind of experiment: Antileukemic activity against mouse L1210 cells allografted in female BDF1 mouse assessed as host mean survival time at 100 mg/kg, ip administered daily for 9 days as Klucel suspension starting 24 hrs after tumor inoculation relative to control. Format: functional. To be noted: route intraperitoneal. In short, it runs like this:
(§5)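 L1210 leukemia given as an ascitic fluid cell inoculum, ip, to mice of the strain and sex in each line. Test material was given ip for nine daily doses starting 24 h after inoculation, in a Klucel (hydroxypropylcellulose) suspension. Read-out is mean survival time as %T/C versus controls, with >125 taken as significant.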

Series [8] concerns P388. Description: Antitumor activity against mouse P388 cells allografted in female BDF1 mouse assessed as disease cures by measuring 30-days host survival at 6.25 mg/kg, ip administered daily for 9 days as Klucel suspension starting 24 hrs after tumor inoculation relative to control. In kind it is functional. The settings on record: route intraperitoneal. In short, it runs like this: as §1

The subject of series [9] is L1210. Description: Antileukemic activity against mouse L1210 cells allografted in female BDF1 mouse assessed as host mean survival time at 50 mg/kg, ip administered daily for 9 days as Klucel suspension starting 24 hrs after tumor inoculation relative to control. Format: functional. The settings on record: route intraperitoneal. In short, it runs like this: as §5

In series [10] the test system is P388. Description: Antitumor activity against mouse P388 cells allografted in female BDF1 mouse assessed as change in body weight at 12.5 mg/kg, ip administered daily for 9 days as Klucel suspension starting 24 hrs after tumor inoculation. The settings on record: route intraperitoneal. Format: functional. The method, boiled down:
as §4

Series [11] concerns P388. Description: Antitumor activity against mouse P388 cells allografted in male CDF1 mouse assessed as disease cures by measuring 30-days host survival at 50 mg/kg, ip administered daily for 9 days as Klucel suspension starting 24 hrs after tumor inoculation relative to control. Format: functional. The settings on record: route intraperitoneal. The method, boiled down: as §1

A short description of series [12]: Cytotoxicity against human 9KB cells treated as ethanol solution. In kind it is functional. To be noted: read-out: ED50 (the source's name). In short, it runs like this: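 Compound applied as an ethanol solution; activity read out as ED50 under the general screening protocol.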
In series [13] the test system is P388. Description: Antitumor activity against mouse P388 cells allografted in male CDF1 mouse assessed as disease cures by measuring 30-days host survival at 12.5 mg/kg, ip administered daily for 9 days as Klucel suspension starting 24 hrs after tumor inoculation relative to control. In kind it is functional. The settings on record: route intraperitoneal. The method, boiled down:
as §1

The test system of series [14] is P388. As to the kind of experiment: Antitumor activity against mouse P388 cells allografted in female CDF1 mouse assessed as change in body weight at 50 mg/kg, ip administered daily for 9 days as Klucel suspension starting 24 hrs after tumor inoculation. In kind it is functional. To be noted: route intraperitoneal. In short, it runs like this: as §4
For series [15], the system named is P388. As to the kind of experiment: Antitumor activity against mouse P388 cells allografted in female CDF1 mouse assessed as disease cures by measuring 30-days host survival at 100 mg/kg, ip administered daily for 9 days as Klucel suspension starting 24 hrs after tumor inoculation relative to control. The settings on record: route intraperitoneal. In kind it is functional. In short, it runs like this:
as §1

The test system of series [16] is Mus musculus. As to the kind of experiment: Toxicity in female BDF1 mouse allografted with mouse P388 cells assessed as animal survival at 12.5 mg/kg, ip administered daily for 9 days as Klucel suspension starting 24 hrs after tumor inoculation. Format: organism-based. Also noted: dose 12.5 mg/kg, route intraperitoneal. To be noted: in vivo. The method, boiled down:
as §3

For series [17], the system named is P388. Description: Antitumor activity against mouse P388 cells allografted in female CDF1 mouse assessed as change in body weight at 100 mg/kg, ip administered daily for 9 days as Klucel suspension starting 24 hrs after tumor inoculation. Format: functional. The settings on record: route intraperitoneal. The method, boiled down: as §4
Series [18] deals with L1210. As to the kind of experiment: Antileukemic activity against mouse L1210 cells allografted in female BDF1 mouse assessed as change in body weight at 100 mg/kg, ip administered daily for 9 days as Klucel suspension starting 24 hrs after tumor inoculation. Format: functional. The settings on record: route intraperitoneal. In short, it runs like this: as §2
For series [19], the system named is Mus musculus. As to the kind of experiment: Toxicity in male CDF1 mouse allografted with mouse P388 cells assessed as animal survival at 50 mg/kg, ip administered daily for 9 days as Klucel suspension starting 24 hrs after tumor inoculation. In kind it is organism-based. Also noted: dose 50 mg/kg, route intraperitoneal. To be noted: in vivo. The method, boiled down: as §3

The subject of series [20] is Mus musculus. Description: Toxicity in female CDF1 mouse allografted with mouse P388 cells assessed as animal survival at 50 mg/kg, ip administered daily for 9 days as Klucel suspension starting 24 hrs after tumor inoculation. Also noted: dose 50 mg/kg, route intraperitoneal. In kind it is organism-based. To be noted: in vivo. The method, boiled down: as §3
The test system of series [21] is P388. As to the kind of experiment: Antitumor activity against mouse P388 cells allografted in male CDF1 mouse assessed as disease cures by measuring 30-days host survival at 25 mg/kg, ip administered daily for 9 days as Klucel suspension starting 24 hrs after tumor inoculation relative to control. Format: functional. The settings on record: route intraperitoneal. In short, it runs like this:
as §1

Series [22] concerns Mus musculus. Description: Toxicity in female BDF1 mouse allografted with mouse L1210 cells assessed as animal survival at 50 mg/kg, ip administered daily for 9 days as Klucel suspension starting 24 hrs after tumor inoculation measured on fifth day. Also noted: dose 50 mg/kg, route intraperitoneal. The settings on record: in vivo. Format: organism-based. The method, boiled down: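 L1210 leukemia passaged as ascitic fluid and inoculated ip. Test agent given ip as a Klucel (hydroxypropylcellulose) suspension, nine daily doses starting 24 h after tumor inoculation. Acute toxicity read as toxicity-day survivors per group (out of 6), recorded on day 5. Animal weight difference T − C was also recorded. Follows NCI screening protocols.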

The subject of series [23] is P388. Description: Antitumor activity against mouse P388 cells allografted in female BDF1 mouse assessed as change in body weight at 25 mg/kg, ip administered daily for 9 days as Klucel suspension starting 24 hrs after tumor inoculation. In kind it is functional. To be noted: route intraperitoneal. In short, it runs like this:
as §4

With `CC(=O)OCc1c(COC(C)=O)c(-c2ccccc2)n2c1CCC2`, the T/C came out at 126% with P388 [1]; 133% in the series with P388 [2]; 107% in the series with L1210 [7]; 107% in the series with P388 [8]; 114% in the series on L1210 [9]; 87% in the series with P388 [11]. In addition, the T/C came to 110% in the series with P388 [13], 49% with P388 [15] and 142% in the series with P388 [21]. The Activity is given as -2.8 g with L1210 [3]; “Non-toxic” in the series on Mus musculus [4]; -6.1 g with P388 [5]; -2.6 g with L1210 [6]; -1.2 g in the series on P388 [10]; -2.5 g in the series on P388 [14]. Also, the Activity entry was “Non-toxic” in the series with Mus musculus [16]; -2.8 g in the series with P388 [17]; -2.3 g in the series with L1210 [18]; “Non-toxic” in the series on Mus musculus [19]; “Non-toxic” in the series with Mus musculus [20]; “Non-toxic” with Mus musculus [22]. Also, in the series with P388 [23], the Activity is given as -2 g. For the same compound, the EC50 in series [12] is > 100 µg/mL.

The values above are taken from ChEMBL document CHEMBL3244396, “Synthesis and antileukemic activity of 5-substituted 2,3-dihydro-6,7-bis(hydroxymethyl)-1H-pyrrolizine diesters” (J Med Chem, 1977).
